From ChEMBL document CHEMBL1144320, “Structure-activity relations of azafluorenone and azaanthraquinone as antimicrobial compounds” (2005)
Values after ≈ are worked out from the molar mass of the structure shown.

Tests used:
Assay type in all cases: functional
Staphylococcus aureus = assay: Minimum inhibitory concentration against Staphylococcus aureus
Method in brief: (§1)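 MIC by 2-fold broth dilution in peptone medium containing compound; bacteria grown in test tubes at 37 °C for 2 days. Strains: S. aureus NCTC 8530, B. subtilis IFO 3007, E. coli IFO 3545, P. vulgaris IFO 3851, P. aeruginosa IFO 3080.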

Pseudomonas aeruginosa = assay: Minimum inhibitory concentration against Pseudomonas aeruginosa; method in brief: as §1
Saccharomyces cerevisiae = assay: Minimum inhibitory concentration against Saccharomyces cerevisiae
Method in brief: (§2)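 Strains: S. cerevisiae IFO 0203, S. pombe IFO 0342, C. utilis OUT 6020, R. rubra IFO 0001, A. niger ATCC 6275, P. chrysogenum IFO 4626, R. chinensis IFO 4768, M. mucedo IFO 7684.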

[1] = test system: Schizosaccharomyces pombe; assay: Minimum inhibitory concentration against Schizosaccharomyces pombe; method in brief: as §2
Cyberlindnera jadinii = assay: Minimum inhibitory concentration against Candida utilis; conditions: Williopsis jadinii; method in brief: as §2
Escherichia coli = assay: Minimum inhibitory concentration against Escherichia coli; method in brief: as §1
[2] = Minimum inhibitory concentration against Penicillium chrysogenum; method in brief: as §2
Proteus vulgaris = assay: Minimum inhibitory concentration against Proteus vulgaris; method in brief: as §1
Aspergillus niger = assay: Minimum inhibitory concentration against Aspergillus niger; method in brief: as §2
Rhodotorula mucilaginosa = assay: Minimum inhibitory concentration against Rhodotorula rubra; method in brief: as §2
[3] = test system: Rhizopus microsporus var. chinensis; assay: Minimum inhibitory concentration against Rhizopus chinensis; method in brief: as §2
Mucor mucedo = assay: Minimum inhibitory concentration against Mucor mucedo; method in brief: as §2
Bacillus subtilis = assay: Minimum inhibitory concentration against Bacillus subtilis; method in brief: as §1

An MIC (Staphylococcus aureus) of 1.56 µg/mL (≈ 6.93 µM), an MIC (Pseudomonas aeruginosa) of 3.13 µg/mL (≈ 13.9 µM) and an MIC (Saccharomyces cerevisiae) of 3.13 µg/mL (≈ 13.9 µM) were found for `O=C1c2cnccc2C(=O)c2c(O)cccc21` in this work. The MIC [1] was 0.2 µg/mL (≈ 0.888 µM), the MIC (Cyberlindnera jadinii) was 6.25 µg/mL (≈ 27.8 µM) and the MIC (Escherichia coli) was > 100 µg/mL. For the same compound, the MIC [2] was 1.56 µg/mL (≈ 6.93 µM), the MIC (Proteus vulgaris) was 25 µg/mL (≈ 111 µM) and the MIC (Aspergillus niger) was 3.13 µg/mL (≈ 13.9 µM). The MIC (Rhodotorula mucilaginosa) was 3.13 µg/mL (≈ 13.9 µM), the MIC [3] was 6.25 µg/mL (≈ 27.8 µM) and the MIC (Mucor mucedo) was 6.25 µg/mL (≈ 27.8 µM). For the same compound, the MIC (Bacillus subtilis) was 3.13 µg/mL (≈ 13.9 µM).

An MIC (Staphylococcus aureus) of 1.56 µg/mL (≈ 6.93 µM), an MIC (Pseudomonas aeruginosa) of 3.13 µg/mL (≈ 13.9 µM) and an MIC (Saccharomyces cerevisiae) of 3.13 µg/mL (≈ 13.9 µM) were found for `O=C1c2ccncc2C(=O)c2c(O)cccc21` in this work. The MIC [1] was 0.78 µg/mL (≈ 3.46 µM), the MIC (Cyberlindnera jadinii) was 12.5 µg/mL (≈ 55.5 µM) and the MIC (Escherichia coli) was > 100 µg/mL. It also gave an MIC [2] of 1.56 µg/mL (≈ 6.93 µM), an MIC (Proteus vulgaris) of 25 µg/mL (≈ 111 µM) and an MIC (Aspergillus niger) of 3.13 µg/mL (≈ 13.9 µM). It also gave an MIC (Rhodotorula mucilaginosa) of 3.13 µg/mL (≈ 13.9 µM), an MIC [3] of 12.5 µg/mL (≈ 55.5 µM) and an MIC (Mucor mucedo) of 3.13 µg/mL (≈ 13.9 µM). The MIC (Bacillus subtilis) was 3.13 µg/mL (≈ 13.9 µM).

An MIC (Staphylococcus aureus) of 1.56 µg/mL (≈ 7.25 µM), an MIC (Pseudomonas aeruginosa) of 1.56 µg/mL (≈ 7.25 µM) and an MIC (Saccharomyces cerevisiae) of 1.56 µg/mL (≈ 7.25 µM) were found for `O=C1c2cnccc2C(=O)c2sccc21` in this work. The MIC [1] was 0.39 µg/mL (≈ 1.81 µM), the MIC (Cyberlindnera jadinii) was 3.13 µg/mL (≈ 14.5 µM) and the MIC (Escherichia coli) was 100 µg/mL (≈ 465 µM). For the same compound, the MIC [2] was 0.78 µg/mL (≈ 3.62 µM), the MIC (Proteus vulgaris) was 50 µg/mL (≈ 232 µM) and the MIC (Aspergillus niger) was 0.78 µg/mL (≈ 3.62 µM). The MIC (Rhodotorula mucilaginosa) was 1.56 µg/mL (≈ 7.25 µM), the MIC [3] was 6.25 µg/mL (≈ 29 µM) and the MIC (Mucor mucedo) was 3.13 µg/mL (≈ 14.5 µM). It also gave an MIC (Bacillus subtilis) of 6.25 µg/mL (≈ 29 µM).

An MIC (Staphylococcus aureus) of 6.25 µg/mL (≈ 29.9 µM), an MIC (Pseudomonas aeruginosa) of 6.25 µg/mL (≈ 29.9 µM) and an MIC (Saccharomyces cerevisiae) of 12.5 µg/mL (≈ 59.8 µM) were found for `O=C1c2ccccc2C(=O)c2cnccc21` in this work. For the same compound, the MIC [1] was 3.13 µg/mL (≈ 15 µM), the MIC (Cyberlindnera jadinii) was 12.5 µg/mL (≈ 59.8 µM) and the MIC (Escherichia coli) was > 100 µg/mL. It also gave an MIC [2] of 3.13 µg/mL (≈ 15 µM), an MIC (Proteus vulgaris) of 50 µg/mL (≈ 239 µM) and an MIC (Aspergillus niger) of 12.5 µg/mL (≈ 59.8 µM). For the same compound, the MIC (Rhodotorula mucilaginosa) was 6.25 µg/mL (≈ 29.9 µM), the MIC [3] was 12.5 µg/mL (≈ 59.8 µM) and the MIC (Mucor mucedo) was 6.25 µg/mL (≈ 29.9 µM). For the same compound, the MIC (Bacillus subtilis) was 3.13 µg/mL (≈ 15 µM).

An MIC (Staphylococcus aureus) of 12.5 µg/mL (≈ 52.3 µM), an MIC (Pseudomonas aeruginosa) of 25 µg/mL (≈ 105 µM) and an MIC (Saccharomyces cerevisiae) of 100 µg/mL (≈ 418 µM) were found for `Cc1cnc2c(c1)C(=O)c1cccc(O)c1C2=O` in this work. The MIC [1] was 12.5 µg/mL (≈ 52.3 µM), the MIC (Cyberlindnera jadinii) was 25 µg/mL (≈ 105 µM) and the MIC (Escherichia coli) was > 100 µg/mL. For the same compound, the MIC [2] was 25 µg/mL (≈ 105 µM), the MIC (Proteus vulgaris) was 100 µg/mL (≈ 418 µM) and the MIC (Aspergillus niger) was > 100 µg/mL. For the same compound, the MIC (Rhodotorula mucilaginosa) was 50 µg/mL (≈ 209 µM), the MIC [3] was > 100 µg/mL and the MIC (Mucor mucedo) was 25 µg/mL (≈ 105 µM). For the same compound, the MIC (Bacillus subtilis) was 6.25 µg/mL (≈ 26.1 µM).

An MIC (Staphylococcus aureus) of 12.5 µg/mL (≈ 49 µM), an MIC (Pseudomonas aeruginosa) of 12.5 µg/mL (≈ 49 µM) and an MIC (Saccharomyces cerevisiae) of 12.5 µg/mL (≈ 49 µM) were found for `Cc1ccnc2c1C(=O)c1c(O)ccc(O)c1C2=O` in this work. For the same compound, the MIC [1] was 6.25 µg/mL (≈ 24.5 µM), the MIC (Cyberlindnera jadinii) was 12.5 µg/mL (≈ 49 µM) and the MIC (Escherichia coli) was > 100 µg/mL. The MIC [2] was 6.25 µg/mL (≈ 24.5 µM), the MIC (Proteus vulgaris) was 100 µg/mL (≈ 392 µM) and the MIC (Aspergillus niger) was 50 µg/mL (≈ 196 µM). The MIC (Rhodotorula mucilaginosa) was 12.5 µg/mL (≈ 49 µM), the MIC [3] was 12.5 µg/mL (≈ 49 µM) and the MIC (Mucor mucedo) was 12.5 µg/mL (≈ 49 µM). The MIC (Bacillus subtilis) was 6.25 µg/mL (≈ 24.5 µM).

For `Cc1ccnc2c1-c1ccccc1C2=O`, the MIC (Staphylococcus aureus) was 100 µg/mL (≈ 512 µM), the MIC (Pseudomonas aeruginosa) was 50 µg/mL (≈ 256 µM) and the MIC (Saccharomyces cerevisiae) was > 100 µg/mL. For the same compound, the MIC [1] was 100 µg/mL (≈ 512 µM), the MIC (Cyberlindnera jadinii) was 100 µg/mL (≈ 512 µM) and the MIC (Escherichia coli) was > 100 µg/mL. The MIC [2] was 50 µg/mL (≈ 256 µM), the MIC (Proteus vulgaris) was 100 µg/mL (≈ 512 µM) and the MIC (Aspergillus niger) was 100 µg/mL (≈ 512 µM). For the same compound, the MIC (Rhodotorula mucilaginosa) was 100 µg/mL (≈ 512 µM), the MIC [3] was > 100 µg/mL and the MIC (Mucor mucedo) was 100 µg/mL (≈ 512 µM). It also gave an MIC (Bacillus subtilis) of 50 µg/mL (≈ 256 µM).

An MIC (Staphylococcus aureus) of 12.5 µg/mL (≈ 52.3 µM), an MIC (Pseudomonas aeruginosa) of 25 µg/mL (≈ 105 µM) and an MIC (Saccharomyces cerevisiae) of 100 µg/mL (≈ 418 µM) were found for `Cc1ccnc2c1C(=O)c1cccc(O)c1C2=O` in this work. The MIC [1] was 12.5 µg/mL (≈ 52.3 µM), the MIC (Cyberlindnera jadinii) was 50 µg/mL (≈ 209 µM) and the MIC (Escherichia coli) was > 100 µg/mL. The MIC [2] was 25 µg/mL (≈ 105 µM), the MIC (Proteus vulgaris) was 50 µg/mL (≈ 209 µM) and the MIC (Aspergillus niger) was > 100 µg/mL. The MIC (Rhodotorula mucilaginosa) was 50 µg/mL (≈ 209 µM), the MIC [3] was > 100 µg/mL and the MIC (Mucor mucedo) was 50 µg/mL (≈ 209 µM). It also gave an MIC (Bacillus subtilis) of 12.5 µg/mL (≈ 52.3 µM).

An MIC (Staphylococcus aureus) of 12.5 µg/mL (≈ 52.3 µM), an MIC (Pseudomonas aeruginosa) of 6.25 µg/mL (≈ 26.1 µM) and an MIC (Saccharomyces cerevisiae) of 25 µg/mL (≈ 105 µM) were found for `COc1cccc2c1C(=O)c1ccncc1C2=O` in this work. For the same compound, the MIC [1] was 1.56 µg/mL (≈ 6.52 µM), the MIC (Cyberlindnera jadinii) was 25 µg/mL (≈ 105 µM) and the MIC (Escherichia coli) was > 100 µg/mL. The MIC [2] was 12.5 µg/mL (≈ 52.3 µM), the MIC (Proteus vulgaris) was 50 µg/mL (≈ 209 µM) and the MIC (Aspergillus niger) was 12.5 µg/mL (≈ 52.3 µM). The MIC (Rhodotorula mucilaginosa) was 12.5 µg/mL (≈ 52.3 µM), the MIC [3] was 25 µg/mL (≈ 105 µM) and the MIC (Mucor mucedo) was 12.5 µg/mL (≈ 52.3 µM). The MIC (Bacillus subtilis) was 6.25 µg/mL (≈ 26.1 µM).

An MIC (Staphylococcus aureus) of 12.5 µg/mL (≈ 52.3 µM), an MIC (Pseudomonas aeruginosa) of 6.25 µg/mL (≈ 26.1 µM) and an MIC (Saccharomyces cerevisiae) of 25 µg/mL (≈ 105 µM) were found for `COc1cccc2c1C(=O)c1cnccc1C2=O` in this work. The MIC [1] was 3.13 µg/mL (≈ 13.1 µM), the MIC (Cyberlindnera jadinii) was 25 µg/mL (≈ 105 µM) and the MIC (Escherichia coli) was > 100 µg/mL. It also gave an MIC [2] of 12.5 µg/mL (≈ 52.3 µM), an MIC (Proteus vulgaris) of 50 µg/mL (≈ 209 µM) and an MIC (Aspergillus niger) of 12.5 µg/mL (≈ 52.3 µM). It also gave an MIC (Rhodotorula mucilaginosa) of 6.25 µg/mL (≈ 26.1 µM), an MIC [3] of 25 µg/mL (≈ 105 µM) and an MIC (Mucor mucedo) of 25 µg/mL (≈ 105 µM). It also gave an MIC (Bacillus subtilis) of 3.13 µg/mL (≈ 13.1 µM).

An MIC (Staphylococcus aureus) of 25 µg/mL (≈ 112 µM), an MIC (Pseudomonas aeruginosa) of 50 µg/mL (≈ 224 µM) and an MIC (Saccharomyces cerevisiae) of 100 µg/mL (≈ 448 µM) were found for `Cc1ccnc2c1C(=O)c1ccccc1C2=O` [CLEISTOPHOLINE] in this work. For the same compound, the MIC [1] was 25 µg/mL (≈ 112 µM), the MIC (Cyberlindnera jadinii) was 50 µg/mL (≈ 224 µM) and the MIC (Escherichia coli) was > 100 µg/mL. For the same compound, the MIC [2] was 50 µg/mL (≈ 224 µM), the MIC (Proteus vulgaris) was 50 µg/mL (≈ 224 µM) and the MIC (Aspergillus niger) was 100 µg/mL (≈ 448 µM). For the same compound, the MIC (Rhodotorula mucilaginosa) was 50 µg/mL (≈ 224 µM), the MIC [3] was > 100 µg/mL and the MIC (Mucor mucedo) was 50 µg/mL (≈ 224 µM). For the same compound, the MIC (Bacillus subtilis) was 25 µg/mL (≈ 112 µM).

In the case of `Cc1ccnc2c1C(=O)c1ccccc1-2` [ONYCHINE], the MIC (Staphylococcus aureus) is reported as > 100 µg/mL, the MIC (Pseudomonas aeruginosa) is reported as 100 µg/mL (≈ 512 µM) and the MIC (Saccharomyces cerevisiae) is reported as 100 µg/mL (≈ 512 µM). For the same compound, the MIC [1] was 50 µg/mL (≈ 256 µM), the MIC (Cyberlindnera jadinii) was 100 µg/mL (≈ 512 µM) and the MIC (Escherichia coli) was > 100 µg/mL. It also gave an MIC [2] of 50 µg/mL (≈ 256 µM), an MIC (Proteus vulgaris) of 100 µg/mL (≈ 512 µM) and an MIC (Aspergillus niger) of 100 µg/mL (≈ 512 µM). For the same compound, the MIC (Rhodotorula mucilaginosa) was 100 µg/mL (≈ 512 µM), the MIC [3] was > 100 µg/mL and the MIC (Mucor mucedo) was > 100 µg/mL. For the same compound, the MIC (Bacillus subtilis) was 100 µg/mL (≈ 512 µM).
